VIM-2 inh = inhibitors of Pseudomonas aeruginosa VIM-2 metallo-beta-lactamase | actives 0.89% (n = 290,000) | inhibition, % at 5.6 µM | purified VIM-2, nitrocefin hydrolysis, epi-absorbance fluorescence | AID 1527;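 active means inhibition above the mean of all tested compounds plus 3 SD, cutoff set per screening run, cut at about 7.5% in these data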;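 further: red hydrolysis product quenches plate fluorescence so inhibitors raise well fluorescence; 0% = enzyme with DMSO and 100% = DMSO without enzyme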
IMP-1 inh = inhibitors of Pseudomonas aeruginosa IMP-1 metallo-beta-lactamase; purified IMP-1, nitrocefin hydrolysis, epi-absorbance fluorescence; inhibition, % at 5.6 µM; actives 0.45% (n = 290,000); AID 1556;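 active means inhibition above the mean plus 3 SD of all compounds in the same screening run, cut at about 4.5% in these data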;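 further: 0% = IMP-1 with DMSO and 100% = DMSO wells lacking enzyme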
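System: purified IMP-1 / Input: IMP-1 dispensed at 0.2 nM / Medium: 50 mM HEPES pH 7.1, 50 µM ZnSO4, 0.05% Brij 35 / Timing: 15 min enzyme–compound preincubation, then 25 min nitrocefin reaction, 25 °C / Technique: plate fluorescence quenching by hydrolysis product, ex 480/em 530 nm / Repeats: singlicate testing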
Calb FLC = affects C. albicans growth with fluconazole | C. albicans CaCi-2 + fluconazole, Alamar Blue growth, 48 h | growth inhibition, % (test concentration not listed) | actives 0.57% (n = 300,000) | AID 1979;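 active means growth inhibition above about 58% in most replicates, limit read from the data, passing the limit was not always enough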;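 further: all wells also contain fluconazole at 8 µg/ml as a sub-toxic cotreatment; 0% = median of DMSO wells and 100% = median of geldanamycin control wells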
ARFGAP1 inh = rat ARFGAP1 inhibition; Q62848; Arfgap1-stimulated ARF1 GTP hydrolysis, GDP FP detection; inhibition, % at 16.5 µM; actives 0.26% (n = 360,000);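 active means inhibition above a per-plate limit, mean inhibition of low control wells plus 3 SD, cut at about 25% in these data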;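 further: 0% = DMSO wells with enzyme and 100% = wells lacking Arfgap1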
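Material: rat Arfgap1 GAP domain (His6, aa 1-136), purified enzyme. Also added: human ARF1(Δ1-17)-GTP substrate. Compound dosing: 16.5 µM single point, 1.26% DMSO. Timing: enzyme reaction 120 min at 25 °C after 20 min preincubation. Signal: GDP detection by fluorescence polarization. Read-out basis: percent inhibition of GAP-stimulated GDP formation, scaled between DMSO and no-Arfgap1 medians.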
PHOSPHO1 block = inhibitors of human PHOSPHO1 phosphatase | Q8TCT1 | recombinant PHOSPHO1, absorbance phosphatase assay | inhibition, % at 13.3 µM | actives 1.1% (n = 290,000) | AID 1565; in the data active means inhibition above about 60%
Target sequence (Q8TCT1 whole entry, looked up): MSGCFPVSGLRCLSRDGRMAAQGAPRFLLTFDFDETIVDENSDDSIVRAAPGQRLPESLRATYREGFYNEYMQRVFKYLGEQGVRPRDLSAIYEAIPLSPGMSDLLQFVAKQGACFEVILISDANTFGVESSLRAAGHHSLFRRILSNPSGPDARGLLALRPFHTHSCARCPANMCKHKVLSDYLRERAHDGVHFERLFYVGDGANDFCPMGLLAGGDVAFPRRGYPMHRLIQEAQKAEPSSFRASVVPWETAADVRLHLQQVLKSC
ASAP1 GAP inh = ASAP1 ArfGAP inhibition. Q9ULH1. ASAP1-stimulated ARF1 GTP hydrolysis, GDP FP detection. actives 0.19% (n = 360,000). inhibition, % at 16.5 µM; in the data active means inhibition above about 25%;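 further: 0% = vehicle with enzyme and substrate and 100% = no enzyme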
Target sequence (Q9ULH1 325-724 limits assumed): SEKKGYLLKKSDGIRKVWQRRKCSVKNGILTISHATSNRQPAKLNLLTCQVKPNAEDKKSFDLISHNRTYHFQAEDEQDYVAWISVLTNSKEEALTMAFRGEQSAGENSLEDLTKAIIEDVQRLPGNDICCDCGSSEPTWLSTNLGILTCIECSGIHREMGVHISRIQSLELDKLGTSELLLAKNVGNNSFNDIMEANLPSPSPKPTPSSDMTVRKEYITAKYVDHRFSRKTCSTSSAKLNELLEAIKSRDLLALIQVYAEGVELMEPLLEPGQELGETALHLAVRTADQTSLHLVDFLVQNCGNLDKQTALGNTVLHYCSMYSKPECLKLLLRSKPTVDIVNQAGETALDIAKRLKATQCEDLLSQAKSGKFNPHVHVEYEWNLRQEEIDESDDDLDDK
* hit, by the source's call; ? = inconclusive; . = not tested or not shown. Shown are actives, neighbours in structure and some others; about 2.6% of the full set was active somewhere.

SMILES | VIM-2 inh | IMP-1 inh | Calb FLC | ARFGAP1 inh | PHOSPHO1 block | ASAP1 GAP inh
CC(C)COC(=O)N1CCCCC1c1cc(C(=O)NC(C)C)no1 (stereo unspecified) | . | . | . | 7.8 | . | -8.3
CCCCCCCCN1C(=O)[C@@H](CC(=O)NCc2ccc(OC)c(OC)c2)C[C@@]2(C(=O)OC)C1=C[C@H](C(C)(C)C)O[C@@H]2C | . | . | . | -4.2 | . | -3.9
COc1ccc(Sc2cccc(Cl)c2)c(C(=O)O)c1 | . | . | . | 5.3 | . | -5.4
COc1ccc(/C=C2\N=C(SC)NC2=O)cc1 | -2.7 | -6.5 | 90.4* | 9.4 | -2.6 | 0.1
Cc1ccc(-n2nc3c(c2NC(=O)C(C)(C)C)CSC3)c(C)c1 | -2.0 | -2.7 | 11.6 | 1.7 | 88.3* | 5.5
CCOc1ccc(NC(=O)c2cc([N+](=O)[O-])ccc2N2CCOCC2)cc1 | . | . | -1.9 | 0.0 | . | 3.4
CN(C(=O)CCN1CCCO1)C1CCCN(Cc2ccccc2F)C1 (stereo unspecified) | 0.0 | 2.4 | -16.6 | -0.6 | 44.5 | -10.9
Cc1c(O)c(CN(C)C)cc2c1oc(=O)c1ccccc12 | 11.0* | -1.3 | 0.3 | 13.8 | 11.6 | 5.4
CCC(c1nnnn1-c1ccc2c(c1)OCCO2)N1CCN(c2ccccc2OC)CC1 (stereo unspecified) | . | . | . | 7.0 | . | 6.7
O=c1[nH]c(CSc2nnnn2-c2ccc(Cl)cc2)nc2ccccc12 | -0.4 | -2.8 | ? | -3.9 | 19.9 | -1.2
O=C(COc1cccnc1[N+](=O)[O-])N1CCc2ccccc2C1 | -0.6 | -2.1 | 0.6 | 1.6 | 60.9* | 7.2
CN(C)CCSc1nnc2[nH]c3ccccc3c2n1 | 10.2* | -0.6 | 40.1 | 3.7 | -7.5 | -7.5
CC[C@@H](NC(=O)[C@@H](Cc1ccccc1)NC(=O)CC[C@H]1O[C@@H](n2ccc(=O)[nH]c2=O)[C@H](O)[C@@H]1O)c1ccccc1 | . | . | . | -4.8 | . | 1.0
CCOC(=O)CNC(=O)N(C)[C@H]1C[C@H]2c3[nH]c4c(-c5ccccc5)cccc4c3CCN2C(=O)[C@H]1[C@H](C)O | . | . | . | 7.5 | . | -6.6
Cc1cc(N2CCN(C(=O)OC(C)(C)C)C[C@H]2C)ccc1N1C[C@@H](C)O[C@@H](C)C1 | . | . | . | -4.8 | . | 5.6
COc1ccc(/C=N\NC(=O)c2cc(O)c(O)c(O)c2)cc1CN1CCN(c2ccc(F)cc2)CC1 | -4.5 | -3.1 | 98.6* | 8.0 | 0.8 | 8.1
C=CCc1c(C)c(C#N)c2nc3ccccc3n2c1NCCN(C)C | 0.3 | -3.4 | 91.2* | -0.9 | 9.1 | 1.3
Cc1ccccc1S(=O)(=O)N(C)C[C@H]1OCc2cnnn2CCCC(=O)N([C@H](C)CO)C[C@@H]1C | . | . | . | 3.4 | . | 2.0
CSc1ccc(Oc2cccc3c2S(=O)(=O)N(C2CC2)C[C@@H](COCc2ccccc2)O3)cc1C | . | . | . | -0.1 | . | -4.0
CC(=O)Nc1c(O)nc(SCC(=O)Nc2c(C)cccc2C)[nH]c1=O | 3.2 | 7.3* | -8.5 | 4.0 | 13.8 | 11.2
O=C1c2ccccc2NC(c2cnc3ccccc3n2)N1O (stereo unspecified) | -1.2 | -6.6 | 104.2* | -3.1 | 20.8 | -3.7
O=C(NNC1=C(C(=O)C(F)(F)F)CCC1)c1cccc(Cl)c1 | -2.5 | -1.5 | 100.8* | 5.5 | -6.0 | -6.9
C=CCn1c(-c2cccc(Cl)c2)n[nH]c1=S | -1.2 | -4.4 | 17.5 | 2.1 | 97.5* | 1.4
O=c1/c(=C/c2ccccn2)sc2nc3ccccc3n12 | 2.2 | -1.3 | -0.9 | 3.0 | 45.1 | -7.8
CN1CCc2nc3sc(C(=O)C45CC6CC(CC(C6)C4)C5)c(N)c3cc2C1 | -1.9 | -2.3 | . | 4.7 | 80.8* | -2.6
SMILES | VIM-2 inh | IMP-1 inh | Calb FLC | ARFGAP1 inh | PHOSPHO1 block | ASAP1 GAP inh
O=C(c1ccoc1)N1CCC2(CC1)Oc1ccc(F)cc1C(=O)C21CC(c2ccc(Cl)cc2)=NO1 (stereo unspecified) | . | . | 37.7 | 1.8 | 22.1 | -1.2
Cc1cc(C)c2ccc(N)nc2c1O | -1.9 | -3.2 | 107.3* | -0.8 | 20.1 | -0.6
C=CCN=C1NC(c2ccc(C(F)(F)F)cc2)C(C(=O)OC)=C(C)N1Cc1ccccc1C(F)(F)F (stereo unspecified) | . | . | . | 18.1 | . | 1.6
N/C(Cn1cncn1)=N\NC(=O)C(=O)Nc1ccccc1 | -3.7 | -3.7 | 9.8 | 7.7 | 29.2 | -5.6
CCn1c(SCC(=O)O)nc2sc3c(c2c1=O)CCC3 | -1.7 | -1.4 | -20.0 | -6.9 | -9.2 | 6.2
OCc1ccnc2c(O)cccc12 | -2.0 | -3.0 | 106.6* | 9.5 | 41.6 | -2.3
Clc1ccc(-n2nnnc2SCc2c(-c3ccccc3)nc3sccn23)cc1 | -1.0 | -3.0 | 8.5 | -3.3 | 97.5* | -13.2
Cn1nc(-c2ccc(C(=O)NCCO)cc2)c2ccccc2c1=O | 10.0* | -1.4 | -18.0 | 3.0 | 23.7 | -3.4
CCC(CO)Nc1ccn2nc(-c3cccc(Cl)c3)cc2n1 (stereo unspecified) | . | . | . | -5.1 | . | 1.2
CCOC(=O)c1c(NC(=O)CSc2ncn[nH]2)sc(C(=O)NC)c1C | 10.0* | -1.4 | 3.2 | 6.6 | -155.7 | 0.6
COc1ccc(C(C)=O)cc1CSC(=S)N1CCSCC1 | . | . | . | 8.5 | . | -1.4
COc1cccc(C2NC(=S)N(Cc3ccccc3)C(C)=C2C(C)=O)c1 (stereo unspecified) | . | . | . | 9.1 | . | 2.5
O=C(O)c1ccc(-n2c(-c3ccc(Br)cc3)n[nH]c2=S)cc1 | -3.5 | -0.9 | -10.2 | . | 102.7* | .
C[C@H]1[C@@H]2C[C@@]3(O[C@H](c4ccc(C(F)(F)F)cc4)N=C3C[C@@H]1c1ccccc1)N(Cc1ccncc1)C2=O | . | . | . | 5.7 | . | 5.6
Cn1nc(-c2ccc(OCC(=O)NCC3CCCO3)cc2)c2ccccc2c1=O (stereo unspecified) | 11.4* | -3.3 | 27.4 | -0.6 | 17.3 | -5.1
O=C(Oc1ccccc1)c1c(Cl)cccc1P(=O)(O)O | 8.5* | 1.3 | -3.0 | 8.1 | 7.5 | -5.5
O=C(C1=C(O)C(=O)N(CCc2ccccc2)C1c1cccnc1)c1ccco1 (stereo unspecified) | 4.0 | 5.9* | -1.6 | -5.3 | 31.4 | 8.0
NS(=O)(=O)c1cccc(NC(=S)NCc2ccc3c(c2)OCO3)c1 | 0.2 | -2.6 | 115.9* | 12.4 | -10.4 | 15.7
CCN(CC)c1ccc2nc3c4ccccc4c(=O)cc-3oc2c1 | 6.9 | 0.4 | -8.4 | -15.9 | 23.3 | -38.4
CC1(C(=O)NCc2ccccc2Br)CCN1Cc1csc2ccccc12 (stereo unspecified) | . | . | . | 1.1 | . | -4.1
COc1ccc(NS(=O)(=O)c2ccc(OC)c(OC)c2)cc1OC | -1.2 | -4.2 | -9.1 | -6.1 | -5.8 | 2.7
C=CCSc1nnc2c(n1)OC(c1cccnc1)Nc1ccccc1-2 (stereo unspecified) | -2.3 | -3.3 | 3.9 | 3.8 | 82.1* | 9.8
Cc1ccc(-n2nnnc2-c2ccccc2)cc1 | -2.2 | -1.8 | 22.3 | -0.5 | 8.6 | 10.2

Screening data (PubChem BioAssay)
